Assay results as given in ChEMBL document CHEMBL3779805, “Orally bioavailable pyridine and pyrimidine-based Factor XIa inhibitors: Discovery of the methyl N-phenyl carbamate P2 prime group” (Bioorg Med Chem, 2016).

Legend:
Canis familiaris [1] = test: Volume of distribution at steady state in beagle dog plasma at 0.2 mg/kg, iv and 0.2 mg/kg, po by LC-MS/MS method; assay type: ADME, organism-based, Canis lupus familiaris; details: in vivo
How it was run: (§1)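 Dogs dosed iv and po in N-in-1 (cassette) format. The same vehicle was used for both routes: 70% water, 10% ethanol, 10% dimethylacetamide, 10% polypropylene glycol.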

[2] = Oral bioavailability in beagle dog plasma at 0.2 mg/kg by LC-MS/MS method; assay type: ADME, organism-based, Canis lupus familiaris; how it was run: as §1
Coagulation factor XI = Coagulation factor XI (Homo sapiens, UniProt P03951)
Plasma = test: Anticoagulant activity in human plasma assessed as concentration required for 50% increase in activated partial thromboplastin time by automated coagulation analyzer; assay type: functional
How it was run: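 aPTT clotting assay in pooled normal human plasma on an automated coagulation analyzer with commercial reagents. EC1.5x is the inhibitor plasma concentration giving a 50% increase in clotting time over the no-inhibitor control.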

Canis familiaris [3] = test: Clearance in beagle dog plasma at 0.2 mg/kg, iv and 0.2 mg/kg, po administered in cassette format by LC-MS/MS method; assay type: ADME, organism-based, Canis lupus familiaris; details: in vivo; how it was run: as §1
Canis familiaris [4] = test: Half life in beagle dog plasma at 0.2 mg/kg, iv and 0.2 mg/kg, po by LC-MS/MS method; assay type: ADME, organism-based, Canis lupus familiaris; details: in vivo; how it was run: as §1
[5] = Volume of distribution at steady state in beagle dog plasma at 0.4 mg/kg, iv and 0.8 mg/kg, po by LC-MS/MS method; assay type: ADME, organism-based, Canis lupus familiaris; details: read-out: Vdss; how it was run: as §1
[6] = Oral bioavailability in beagle dog plasma at 0.8 mg/kg by LC-MS/MS method; assay type: ADME, organism-based, Canis lupus familiaris; how it was run: as §1
[7] = AUC in beagle dog plasma at 0.4 mg/kg, iv and 0.8 mg/kg, po by LC-MS/MS method; assay type: ADME, organism-based, Canis lupus familiaris; how it was run: as §1
[8] = Clearance in beagle dog plasma at 0.4 mg/kg, iv and 0.8 mg/kg, po administered in cassette format by LC-MS/MS method; assay type: ADME, organism-based, Canis lupus familiaris; how it was run: as §1
[9] = Half life in beagle dog plasma at 0.4 mg/kg, iv and 0.8 mg/kg, po by LC-MS/MS method; assay type: ADME, organism-based, Canis lupus familiaris; how it was run: as §1
[10] = Volume of distribution at steady state in beagle dog plasma at 0.2 mg/kg, iv and 0.29 mg/kg, po by LC-MS/MS method; assay type: ADME, organism-based, Canis lupus familiaris; details: read-out: Vdss; how it was run: as §1
[11] = Oral bioavailability in beagle dog plasma at 0.29 mg/kg by LC-MS/MS method; assay type: ADME, organism-based, Canis lupus familiaris; how it was run: as §1
[12] = AUC in beagle dog plasma at 0.2 mg/kg, iv and 0.29 mg/kg, po by LC-MS/MS method; assay type: ADME, organism-based, Canis lupus familiaris; how it was run: as §1
[13] = Clearance in beagle dog plasma at 0.2 mg/kg, iv and 0.29 mg/kg, po administered in cassette format by LC-MS/MS method; assay type: ADME, organism-based, Canis lupus familiaris; how it was run: as §1
[14] = Half life in beagle dog plasma at 0.2 mg/kg, iv and 0.29 mg/kg, po by LC-MS/MS method; assay type: ADME, organism-based, Canis lupus familiaris; how it was run: as §1
Coagulation factor X = Coagulation factor X (Homo sapiens, UniProt P00742); test: Inhibition of human coagulation factor 10a assessed as reduction in release of p-nitroaniline after 10 to 120 mins by Michaelis-Menten equation analysis
How it was run: (§2)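 Purified human enzymes with commercial synthetic peptide substrates. IC50 from 4–11 inhibitor concentrations, run in duplicate at a fixed substrate concentration (standard error <20%). Ki = IC50/(1+S/Km), assuming competitive inhibition.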

Prothrombin = Prothrombin (Homo sapiens, UniProt P00734); test: Inhibition of human coagulation thrombin assessed as reduction in release of p-nitroaniline after 10 to 120 mins by Michaelis-Menten equation analysis; how it was run: as §2
Trypsin = Trypsin (Homo sapiens, UniProt P07477+P07478+P35030); test: Inhibition of human coagulation trypsin assessed as reduction in release of p-nitroaniline after 10 to 120 mins by Michaelis-Menten equation analysis; assay type: protein assay; how it was run: as §2
Plasma kallikrein = Plasma kallikrein (Homo sapiens, UniProt P03952); test: Inhibition of human plasma kallikrein assessed as reduction in release of p-nitroaniline after 10 to 120 mins by Michaelis-Menten equation analysis; assay type: cell-free; how it was run: as §2
[15] = molecular target: Vitamin K-dependent protein C (Homo sapiens, UniProt P04070); test: Inhibition of human activated protein C assessed as reduction in release of p-nitroaniline after 10 to 120 mins by Michaelis-Menten equation analysis; how it was run: as §2
Plasminogen = Plasminogen (Homo sapiens, UniProt P00747); test: Inhibition of human plasmin assessed as reduction in release of p-nitroaniline after 10 to 120 mins by Michaelis-Menten equation analysis; how it was run: as §2
[16] = molecular target: Tissue-type plasminogen activator (Homo sapiens, UniProt P00750); test: Inhibition of human TPA assessed as reduction in release of p-nitroaniline after 10 to 120 mins by Michaelis-Menten equation analysis; how it was run: as §2
[17] = molecular target: Urokinase-type plasminogen activator (Homo sapiens, UniProt P00749); test: Inhibition of human urokinase assessed as reduction in release of p-nitroaniline after 10 to 120 mins by Michaelis-Menten equation analysis; how it was run: as §2
[18] = Inhibition of human […] chymotrypsin assessed as reduction in release of p-nitroaniline after 10 to 120 mins by Michaelis-Menten equation analysis
Coagulation factor IX = Coagulation factor IX (Homo sapiens, UniProt P00740); test: Inhibition of human coagulation factor 9a assessed as reduction in release of p-nitroaniline after 10 to 120 mins by Michaelis-Menten equation analysis; how it was run: as §2
Coagulation factor VII = molecular target: T1, Coagulation factor VII (Homo sapiens, UniProt P08709); test: Inhibition of human coagulation factor 7a assessed as reduction in release of p-nitroaniline after 10 to 120 mins by Michaelis-Menten equation analysis; how it was run: as §2
T1 sequence (P08709 whole entry): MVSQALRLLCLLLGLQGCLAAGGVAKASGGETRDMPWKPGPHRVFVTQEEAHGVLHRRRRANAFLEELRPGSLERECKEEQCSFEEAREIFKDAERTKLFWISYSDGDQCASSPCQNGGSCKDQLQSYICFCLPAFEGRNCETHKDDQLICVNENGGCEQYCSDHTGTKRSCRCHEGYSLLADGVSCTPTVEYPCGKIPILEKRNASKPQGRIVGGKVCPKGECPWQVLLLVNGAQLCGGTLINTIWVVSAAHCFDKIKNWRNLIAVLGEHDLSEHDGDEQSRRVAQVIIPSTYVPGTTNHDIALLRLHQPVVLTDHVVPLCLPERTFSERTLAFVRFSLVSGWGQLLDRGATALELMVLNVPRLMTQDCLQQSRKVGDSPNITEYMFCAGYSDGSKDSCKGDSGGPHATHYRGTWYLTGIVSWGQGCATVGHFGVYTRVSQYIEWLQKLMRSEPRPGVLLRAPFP

Coagulation factor XI, sequence (P03951 19-387 limits assumed): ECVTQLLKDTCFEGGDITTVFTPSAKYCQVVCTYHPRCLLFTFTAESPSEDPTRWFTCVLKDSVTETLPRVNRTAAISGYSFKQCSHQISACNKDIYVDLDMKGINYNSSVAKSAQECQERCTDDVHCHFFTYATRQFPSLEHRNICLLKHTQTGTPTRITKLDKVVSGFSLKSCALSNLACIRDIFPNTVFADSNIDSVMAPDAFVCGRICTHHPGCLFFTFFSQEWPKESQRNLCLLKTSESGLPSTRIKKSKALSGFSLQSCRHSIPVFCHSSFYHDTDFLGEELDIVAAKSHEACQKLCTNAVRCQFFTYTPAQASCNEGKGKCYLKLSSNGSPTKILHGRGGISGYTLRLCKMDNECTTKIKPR
Coagulation factor XI, sequence (P03951 388-625 limits assumed): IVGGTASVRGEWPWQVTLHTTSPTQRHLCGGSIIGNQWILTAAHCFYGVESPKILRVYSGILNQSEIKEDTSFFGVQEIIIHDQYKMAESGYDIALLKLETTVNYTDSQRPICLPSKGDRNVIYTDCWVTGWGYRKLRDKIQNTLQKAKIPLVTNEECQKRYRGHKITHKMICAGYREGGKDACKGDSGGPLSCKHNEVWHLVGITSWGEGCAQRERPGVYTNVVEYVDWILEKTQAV
Vitamin K-dependent protein C, sequence (P04070 43-197 limits assumed): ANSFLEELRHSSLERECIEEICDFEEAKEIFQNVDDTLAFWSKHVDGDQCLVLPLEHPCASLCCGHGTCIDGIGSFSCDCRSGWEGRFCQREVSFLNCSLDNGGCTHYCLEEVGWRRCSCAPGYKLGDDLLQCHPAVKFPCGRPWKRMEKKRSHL
Vitamin K-dependent protein C, sequence (P04070 212-461 limits assumed): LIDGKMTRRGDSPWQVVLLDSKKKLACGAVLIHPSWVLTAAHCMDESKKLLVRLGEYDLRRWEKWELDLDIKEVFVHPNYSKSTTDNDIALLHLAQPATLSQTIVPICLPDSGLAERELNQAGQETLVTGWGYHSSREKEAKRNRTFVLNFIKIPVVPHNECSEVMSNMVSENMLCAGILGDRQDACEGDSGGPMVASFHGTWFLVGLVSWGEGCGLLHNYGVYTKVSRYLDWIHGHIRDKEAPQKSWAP
Tissue-type plasminogen activator, sequence (P00750 whole entry): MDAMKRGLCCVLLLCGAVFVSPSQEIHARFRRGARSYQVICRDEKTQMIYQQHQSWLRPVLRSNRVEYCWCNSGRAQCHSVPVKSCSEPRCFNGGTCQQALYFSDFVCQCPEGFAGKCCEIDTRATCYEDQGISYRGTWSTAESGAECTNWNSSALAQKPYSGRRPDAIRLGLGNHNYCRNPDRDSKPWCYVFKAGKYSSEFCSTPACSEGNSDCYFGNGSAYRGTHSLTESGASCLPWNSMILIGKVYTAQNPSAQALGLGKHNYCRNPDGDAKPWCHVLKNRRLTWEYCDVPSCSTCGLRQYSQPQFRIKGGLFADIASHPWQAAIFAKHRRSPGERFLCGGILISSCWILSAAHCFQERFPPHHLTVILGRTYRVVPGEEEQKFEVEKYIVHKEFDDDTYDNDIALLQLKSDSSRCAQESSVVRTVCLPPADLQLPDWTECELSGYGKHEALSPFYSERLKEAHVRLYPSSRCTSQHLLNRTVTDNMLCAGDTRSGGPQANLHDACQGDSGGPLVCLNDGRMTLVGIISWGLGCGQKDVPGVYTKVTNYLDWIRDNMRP
Coagulation factor X, sequence (P00742 41-179 limits assumed): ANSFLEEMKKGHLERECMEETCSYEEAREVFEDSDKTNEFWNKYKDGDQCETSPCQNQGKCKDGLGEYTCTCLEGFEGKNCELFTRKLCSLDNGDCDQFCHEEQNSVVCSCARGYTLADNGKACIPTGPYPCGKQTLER
Coagulation factor X, sequence (P00742 235-488 limits assumed): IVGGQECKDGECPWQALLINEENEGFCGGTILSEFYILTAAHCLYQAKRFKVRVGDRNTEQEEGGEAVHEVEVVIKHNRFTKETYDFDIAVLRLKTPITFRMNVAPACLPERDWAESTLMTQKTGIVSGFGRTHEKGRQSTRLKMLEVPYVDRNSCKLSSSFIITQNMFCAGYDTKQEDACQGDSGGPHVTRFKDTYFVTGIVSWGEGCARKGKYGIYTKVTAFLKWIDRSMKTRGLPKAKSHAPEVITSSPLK
Plasma kallikrein, sequence (P03952 20-390 limits assumed): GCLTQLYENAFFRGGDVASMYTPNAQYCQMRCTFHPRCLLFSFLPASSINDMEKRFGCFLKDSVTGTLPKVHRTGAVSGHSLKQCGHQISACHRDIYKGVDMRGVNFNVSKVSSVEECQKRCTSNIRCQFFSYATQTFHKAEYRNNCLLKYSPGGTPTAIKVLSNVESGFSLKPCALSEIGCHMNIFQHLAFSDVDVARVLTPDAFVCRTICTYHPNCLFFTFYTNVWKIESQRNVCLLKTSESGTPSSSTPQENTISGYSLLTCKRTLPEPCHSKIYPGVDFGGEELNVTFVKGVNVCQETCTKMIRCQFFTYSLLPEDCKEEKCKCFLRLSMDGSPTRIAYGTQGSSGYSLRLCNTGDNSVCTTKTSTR
Plasma kallikrein, sequence (P03952 391-638 limits assumed): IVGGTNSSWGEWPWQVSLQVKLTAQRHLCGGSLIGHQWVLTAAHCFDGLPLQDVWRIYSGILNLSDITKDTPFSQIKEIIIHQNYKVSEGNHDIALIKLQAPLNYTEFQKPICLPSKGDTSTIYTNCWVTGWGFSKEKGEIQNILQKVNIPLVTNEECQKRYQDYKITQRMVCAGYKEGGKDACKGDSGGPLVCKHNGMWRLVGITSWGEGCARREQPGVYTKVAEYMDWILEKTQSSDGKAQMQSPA
Coagulation factor IX, sequence (P00740 47-191 limits assumed): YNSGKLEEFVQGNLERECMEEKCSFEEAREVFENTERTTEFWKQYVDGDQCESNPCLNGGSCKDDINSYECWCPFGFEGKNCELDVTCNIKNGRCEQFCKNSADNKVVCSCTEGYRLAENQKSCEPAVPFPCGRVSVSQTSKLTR
Coagulation factor IX, sequence (P00740 227-461 limits assumed): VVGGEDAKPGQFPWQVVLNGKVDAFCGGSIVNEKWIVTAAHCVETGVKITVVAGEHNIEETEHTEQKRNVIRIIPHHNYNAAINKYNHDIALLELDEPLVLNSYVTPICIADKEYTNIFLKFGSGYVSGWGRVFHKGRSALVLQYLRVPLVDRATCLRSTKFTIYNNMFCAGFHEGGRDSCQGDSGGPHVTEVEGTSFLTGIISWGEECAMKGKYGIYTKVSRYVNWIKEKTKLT
Plasminogen, sequence (P00747 97-580 limits assumed): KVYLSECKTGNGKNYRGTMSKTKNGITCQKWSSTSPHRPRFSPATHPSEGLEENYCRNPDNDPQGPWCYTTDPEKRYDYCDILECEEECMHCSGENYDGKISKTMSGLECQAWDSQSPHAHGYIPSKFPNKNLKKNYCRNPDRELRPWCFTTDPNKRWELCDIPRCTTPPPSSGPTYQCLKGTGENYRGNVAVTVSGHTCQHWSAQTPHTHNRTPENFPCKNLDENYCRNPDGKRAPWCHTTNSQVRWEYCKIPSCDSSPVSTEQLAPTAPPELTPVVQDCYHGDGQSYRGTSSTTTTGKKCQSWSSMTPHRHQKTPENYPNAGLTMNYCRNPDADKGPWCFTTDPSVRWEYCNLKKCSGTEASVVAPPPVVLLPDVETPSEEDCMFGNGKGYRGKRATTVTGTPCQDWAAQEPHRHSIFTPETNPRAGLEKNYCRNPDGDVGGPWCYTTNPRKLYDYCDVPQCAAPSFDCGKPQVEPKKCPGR
Plasminogen, sequence (P00747 581-810 limits assumed): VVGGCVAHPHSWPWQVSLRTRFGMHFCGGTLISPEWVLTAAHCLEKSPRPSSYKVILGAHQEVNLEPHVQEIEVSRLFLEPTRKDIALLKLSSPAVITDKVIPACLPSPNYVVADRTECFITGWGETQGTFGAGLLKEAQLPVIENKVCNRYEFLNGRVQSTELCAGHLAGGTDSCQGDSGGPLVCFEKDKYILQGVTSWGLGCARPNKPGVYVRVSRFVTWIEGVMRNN

For COC(=O)Nc1ccc(-c2cc([C@H](Cc3ccccc3)NC(=O)/C=C/c3cc(Cl)ccc3-n3cnnn3)[nH]c(=O)c2)cc1, the Vdss (Canis familiaris [1]) was 1.6 L/kg, the bioavailability [2] was 0% and the Ki (Coagulation factor XI) was 0.0024 µM. For the same compound, the EC1.5 (Plasma) was 2.8 µM, the clearance (Canis familiaris [3]) was 30 mL/min/kg and the t1/2 (Canis familiaris [4]) was 1.5 h.
COC(=O)Nc1ccc(-c2cc([C@H](Cc3ccccc3)NC(=O)[C@H]3CC[C@H](CN)CC3)[nH]c(=O)c2)cc1 gave a Vd [5] of 0.8 L/kg, a bioavailability [6] of less than 1% and an AUC [7] of 0.01 µM·h. It also gave a Ki (Coagulation factor XI) of 0.0024 µM, an EC1.5 (Plasma) of 0.4 µM and a clearance [8] of 0.283 mL/min/kg. It also gave a half-life [9] of 1.1 h.
For COC(=O)Nc1ccc(-c2cc([C@H](Cc3ccccc3)NC(=O)[C@H]3CC[C@H](CN)CC3)ncn2)cc1, the Vd [10] was 5.4 L/kg, the bioavailability [11] was 66% and the AUC [12] was 0.195 µM·h. It also gave a Ki (Coagulation factor XI) of 0.0091 µM, an EC1.5 (Plasma) of 1.2 µM and a clearance [13] of 0.45 mL/min/kg. The half-life [14] was 3.2 h.
Work on NC[C@H]1CC[C@H](C(=O)N[C@@H](Cc2ccccc2)c2cc(-c3ccc4[nH]nc(O)c4c3)ccn2)CC1 yielded a Ki (Coagulation factor X) greater than 9 µM, a Ki (Prothrombin) greater than 12.6 µM and a Ki (Trypsin) of 0.999 µM. For the same compound, the Ki (Plasma kallikrein) was 0.55 µM, the Ki [15] was greater than 30.2 µM and the Ki (Plasminogen) was greater than 22.1 µM. For the same compound, the Ki [16] was greater than 21.9 µM, the Ki [17] was greater than 14.1 µM and the Ki [18] was greater than 20.8 µM. For the same compound, the Ki (Coagulation factor IX) was greater than 34.9 µM, the Ki (Coagulation factor VII) was greater than 15.2 µM and the Ki (Coagulation factor XI) was 0.0037 µM. The EC1.5 (Plasma) was 0.4 µM.
